Data on one compound can be found in ChEMBL document CHEMBL3232893, “Design of antiviral stapled peptides containing a biphenyl cross-linker” (Bioorg Med Chem Lett, 2014).

The test system of data set [1] is Human immunodeficiency virus 1. The experiment in a line: Antiviral activity against HIV-1 3B infected in human MT-2 cells assessed as reduction in p24 antigen level incubated for overnight measured on fourth day post infection by multi-cycle infection assay based sandwich ELISA. It is filed as functional, organism-based. As to conditions: Human immunodeficiency virus 1, 3B, MT2. An outline of the steps: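 Multi-cycle infection in MT-2 cells; read-out is reduction of p24 levels. IC50 derived from dose-response.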

For data set [2], the system named is Human immunodeficiency virus 1. Description: Antiviral activity against HIV-1 NL4-3-HXB2 pseudovirus co-transfected with luciferase gene infected in human TZM-bl cells assessed as reduction of luciferase production after 3 days by single-cycle neutralization assay. It counts as functional, organism-based. Conditions: Human immunodeficiency virus 1, NL4-3-HXB2, TZM-bl, 72 h. An outline of the steps: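 Single-cycle neutralization in TZM-bl cells; read-out is reduction of luciferase production. IC50 derived from dose-response.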

Data set [3] in a line: Cytotoxicity against human MT2 cells after 4 days by XTT assay. It is filed as cell-based. (Tetrazolium assays rely on reduction of a dye to a coloured formazan, in cell work by metabolically active cells.)
Data set [4] in a line: Cytotoxicity against human TZM-bl cells after 3 days by XTT assay. It counts as cell-based.
Data set [5] can be described thus: Binding affinity to HIV-1 capsid protein C-terminal domain M184A/W185A mutant at 15 uM by isothermal titration calorimetric analysis. Further details: species or system Human immunodeficiency virus 1. The procedure, abridged:
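ITC: 350 μM CTD M184A/W185A mutant titrated in 10 μL aliquots into 15 μM peptide in the cell. The integrated binding isotherm was fitted to a single-site binding equation to give Kd.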
A general note: In ITC the heat of successive injections is recorded.

Data set [6] in a line: Binding affinity to HIV-1 C-terminal domain of capsid protein p24. More on the design: species or system Human immunodeficiency virus 1.

The structures appear in SMILES notation. Peptide text beside a SMILES is read from it.

In the case of `CC[C@H](C)[C@H](N)C(=O)N[C@H](C(=O)N[C@@H](Cc1ccccc1)C(=O)N[C@@H](CCC(=O)O)C(=O)N[C@@H](CC(=O)O)C(=O)N[C@@H](CC(C)C)C(=O)N[C@@H](CC(C)C)C(=O)N[C@@H](CC(=O)O)C(=O)N[C@@H](Cc1ccc(O)cc1)C(=O)N[C@@H](Cc1ccc(O)cc1)C(=O)NCC(=O)N1CCC[C@H]1C(=O)O)[C@@H](C)O` (H-ITFEDLLDYYGP-OH), the IC50 in data set [1] and in data set [2] was above 135 µM in each case. The CC50 (as a rule, the concentration that lowers cell viability or growth by half) at 96 h in data set [3] is above 135 µM. Besides, the CC50 at 72 h in data set [4] was above 135 µM. In addition, the Kd (as a rule, the free concentration of one partner at which half of the binding sites on the other are occupied at equilibrium, for simple one-to-one binding) in data set [5] stood at 8.3 µM; in data set [6], 15 µM.
